Experimental data published in publication PMC5708124 (Nature microbiology, 2017).
pIC50: −log10 of the molar value.

How the values were obtained:
[1] = tested on: PfMDR1 mutant lines versus parental ABS parasites (Dd2-B2, FCB); assay: Drug susceptibility profiling of HHQ-resistant lines in ABS parasites; assay type: cell-based, Plasmodium falciparum
[2] = tested on: Pf ABS parasites and GAMs; conditions: cited from earlier work
[3] = tested on: NF54^Pfs16 early-stage GAMs; assay: Luciferase-based early-stage gametocyte inhibition assay; assay type: cell-based, Plasmodium falciparum; conditions: in words
How it was run: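 Gametocytes on day 1 of gametocytogenesis were set at 10% parasitemia and 0.5% Hct. They were kept in medium with 50 mM N-acetyl-D-glucosamine, refreshed daily. Compound was added at 0.4% DMSO final. Controls were DMSO (0% inhibition) and 5 μM puromycin (100% inhibition). After 72 h at 37°C in 5% O₂/5% CO₂/90% N₂, Steadylite was added, followed by 60 min lysis at room temperature and a luminescence read. Potency used serial dilutions up to 40 μM, three per log, on two independent occasions.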

[4] = tested on: NF54^Pfs16 late-stage GAMs; assay: Image-based late-stage gametocyte inhibition assay; assay type: cell-based, Plasmodium falciparum; conditions: in words
How it was run: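 Day-8 stage IV gametocytes were MACS-purified and set at 10% parasitemia and 0.1% Hct, with 0.4% DMSO final. They were incubated 72 h at 37°C in 5% O₂/5% CO₂/90% N₂, then stained overnight with MitoTracker Red CM-H₂XRos. Confocal imaging counted viable mature gametocytes per imaged area; 5 μM puromycin was the control. Screening used 2 μM in triplicate. Potency used serial dilutions up to 40 μM, three per log, on two independent occasions.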

[5] = tested on: 3D7 (drug-sensitive) ABS parasites; assay: Imaging-based asexual blood stage high-throughput assay; assay type: cell-based, Plasmodium falciparum; conditions: read-out: ABS IC50; drug-sensitive 3D7, 72 h
How it was run: (§1)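 Sorbitol-synchronized parasites were seeded at 2% parasitemia and 0.3% Hct and exposed to test compound for 72 h at 37°C in 5% O₂/5% CO₂/90% N₂. Cells were then permeabilized with 0.01% Triton X-100, 0.001% saponin and 5 mM EDTA, and stained with 0.5 μg/mL DAPI for at least 6 h at room temperature in the dark. Confocal imaging used 405 nm excitation. Parasites were counted from spot size and intensity. Two independent cultures.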

[6] = tested on: Dd2 (multidrug-resistant) ABS parasites; assay: Imaging-based asexual blood stage high-throughput assay; assay type: cell-based, Plasmodium falciparum; conditions: read-out: ABS IC50; multidrug-resistant Dd2, 72 h
[7] = tested on: NITD609-R^Dd2 clone #2 (PfATP4 mutant line); assay: Imaging-based asexual blood stage high-throughput assay; assay type: cell-based, Plasmodium falciparum; conditions: read-out: ABS IC50, 72 h
How it was run: as §1

[8] = tested on: HEK293 human embryonic kidney cell line; assay: HEK293 cytotoxicity; assay type: cell-based; conditions: at 40 μM, 72 h
How it was run: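 Cells were grown in DMEM with 10% fetal calf serum and seeded at 2,000 cells/well, then left overnight at 37°C in 5% CO₂ to adhere. Test compound was added as a serial dilution with a maximum of 40 μM, at 0.4% DMSO final, for 72 h. Medium was then replaced with serum-free DMEM containing 44 μM resazurin for 4–6 h. Fluorescence was read at 530/595 nm. Two biological replicates.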

[9] = tested on: compound-exposed Pf GAMs in Anopheles stephensi mosquitoes; assay: Membrane-feeding assay with A. stephensi mosquitoes; assay type: in vivo, Plasmodium falciparum
How it was run: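 Day-12 gametocytes were treated 3 days at 1x or 3x their late-stage IC50, with compound refreshed daily, then held 4 days without compound. Controls were 0.25% DMSO and methylene blue at 3x. Stage V cultures (50% Hct, 0.01–0.16% parasitemia) were membrane-fed for 30 min to A. stephensi, kept at 26°C and 78% RH. Midguts were dissected on day 7–8, stained with mercurochrome and oocysts counted blind. Prevalence is the percentage of mosquitoes with at least one oocyst.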

[10] = tested on: male GAM exflagellation; assay: Male GAM exflagellation of GAM cultures used for membrane feeding; assay type: cell-based, Plasmodium falciparum; conditions: GAM cultures exposed at 3x late-stage IC50
[11] = tested on: P. berghei ANKA MRA868 ABS parasites; assay: 4-day Peters test; assay type: in vivo, P. berghei in CD-1 mice; conditions: 4 doses, 96 h post infection
How it was run: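 Female CD-1 mice (5 weeks old, 22–25 g; four per group) were infected intraperitoneally with 1x10⁶ parasites. The test compound was given intraperitoneally at 2, 24, 48 and 72 h after infection, in 20% DMSO in water. Controls were solvent only and DHA at 30 mg/kg. Parasitemia was read by microscopy at 96 h. Groups were randomized and blinded. The 100 mg/kg groups were tested once.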

[12] = tested on: P. berghei ANKA MRA868 GAMs, Anopheles stephensi mosquitoes; assay: In vivo transmission-blocking effect; design: species or system P. berghei in CD-1 mice; conditions: mice given two doses 12 h apart: 100 mg/kg GNF compounds, 30 mg/kg DHA
[13] = tested on: Dd2-B2 parasites; assay: Heme fractionation assay; assay type: cell-based, Plasmodium falciparum
[14] = tested on: PfMDR1^selY290F parasites; assay: Heme fractionation assay; assay type: cell-based, Plasmodium falciparum; conditions: PfMDR1^selY290F
How it was run: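 Early ring-stage, sorbitol-synchronized parasites were exposed to test compound at 0.1, 0.25, 0.5, 1 and 2x the ABS IC50. Heme species were fractionated and normalized to the number of cells analyzed, counted by flow cytometry of an aliquot. Significance was tested by two-tailed t-tests.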

[15] = tested on: Dd2-B2 late rings; assay: Hb endocytosis by Western blot; assay type: cell-based, Plasmodium falciparum; conditions: 5′ the IC50 for 5 h, normalized to DMSO control
How it was run: (§2)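 Sorbitol-synchronized parasites were exposed to test compound at 5x IC50 for 5 h, starting at the late ring stage. Lysates were blotted to nitrocellulose and probed overnight at 4°C with rabbit anti-human Hb (1:5,000) and anti-β-actin (1:2,000). Detection was by ECL. Hb band intensities were normalized to β-actin and compared with untreated controls. Repeated on 3–4 independent occasions.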

[16] = tested on: PfMDR1^selY290F late rings; assay: Hb endocytosis by Western blot; assay type: cell-based, Plasmodium falciparum; conditions: 5′ the IC50 for 5 h
How it was run: as §2

[17] = tested on: cultured P. berghei liver-stage parasites; conditions: cited from earlier work
[18] = all exposure levels up to 2′ IC50, 32 h

CC(=O)N1CCN(c2ccc(CN(C(=O)/C=C/c3ccc(C(C)(C)C)cc3)[C@@H](Cc3ccccc3)C(=O)N3CCN(Cc4ccc(C#N)cc4)CC3)cc2)CC1 [ACT-451840]
fold decreased susceptibility versus Dd2-B2 ([1]; PfMDR1^edF1072L): 16 fold
fold decreased susceptibility versus Dd2-B2 ([1]; PfMDR1^edS1075I): 5.5 fold
fold decreased susceptibility versus Dd2-B2 ([1]; PfMDR1^selY290F): 45 fold
activity against Pf ABS parasites and GAMs [2]: low nanomolar

CCOC(=O)C1=C(C)NC2=C(C(=O)CC(c3ccc(OC)c(OC)c3)C2)C1c1ccccc1Cl (centres unmarked) [GNF-Pf-5660]
early-stage gametocytocidal activity [3]: potent
late-stage gametocytocidal activity [4]: potent
pIC50 [5]: > 7.60
pIC50 [6]: > 7.60
pIC50 [7]: > 7.60
inhibition of HEK293 cells [8]: no inhibition
reduction in oocyst density per infected mosquito midgut ([9]; GAMs pre-treated at 3x late-stage IC50): 95–99%
reduction in infection prevalence (percentage of infected mosquitoes) ([9]; GAMs pre-treated at 3x late-stage IC50, 3 days, then 4 days without compound): 97%
reduction in male GAM exflagellation rates [10]: 98%
reduction of parasitemia compared to vehicle-treated mice ([11]; 70 mg/kg intraperitoneal): 22%
reduction of parasitemia compared to vehicle-treated mice ([11]; 100 mg/kg intraperitoneal): 65%
reduction in oocyst burden [12]: 21%
reduction in the number of infected mosquitoes [12]: 25%
fold increase in IC50 compared to parental Dd2-B2 ([1]; GNF-Pf-5660-selected clone 2B6H1, PfMDR1 Y290F (AB 100%)): 248 fold
fold decrease in Hz levels compared with untreated controls ([13]; 0.1′ the IC50 value): 1.5 fold
fold reduction in Hz levels ([13]; 0.25′ to 2′ IC50): 2.3 fold
Hb concentration per parasite [13, 18]: unchanged
free heme concentration per parasite [13, 18]: unchanged
fold higher exposure levels than in Dd2-B2 giving similar profile of reduced Hz and total heme iron [14]: > 160 fold
reduction of Hb levels within parasites [15]: 32%
Hb levels within parasites [16]: unchanged
activity against liver-stage parasites [17]: inactive
